Data as given in ChEMBL document CHEMBL1142827, “The identification and optimization of a N-hydroxy urea series of flap endonuclease 1 inhibitors” (Bioorg Med Chem Lett, 2005).

What was measured:
Type in all cases: functional, Homo sapiens
T-24 [1] = assay: Percent of viable cells by survival assay (colony forming) in T24 bladder carcinoma cells at 1 uM in the presence of DMSO
Summary of the method: (§1)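 Colony-forming survival assay in T24 bladder carcinoma cells. Compound was given alongside DMSO alone or methyl methanesulfonate (MMS) at 110, 150 or 200 μM. Survival is expressed relative to the DMSO-only control, set at 100. Values are the average of two independent experiments.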

T-24 [2] = assay: Percent of viable cells by survival assay (colony forming) in T24 bladder carcinoma cells at 3 uM in the presence of DMSO; summary of the method: as §1
T-24 [3] = assay: Percent of viable cells by survival assay (colony forming) in T24 bladder carcinoma cells at 1 uM in the presence of 110 uM MMS; summary of the method: as §1
T-24 [4] = assay: Percent of viable cells by survival assay (colony forming) in T24 bladder carcinoma cells at 1 uM in the presence of 150 uM MMS; summary of the method: as §1
T-24 [5] = assay: Percent of viable cells by survival assay (colony forming) in T24 bladder carcinoma cells at 1 uM in the presence of 200 uM MMS; summary of the method: as §1
T-24 [6] = assay: Percent of viable cells by survival assay (colony forming) in T24 bladder carcinoma cells at 3 uM in the presence of 110 uM MMS; summary of the method: as §1
T-24 [7] = assay: Percent of viable cells by survival assay (colony forming) in T24 bladder carcinoma cells at 3 uM in the presence of 150 uM MMS; summary of the method: as §1
T-24 [8] = assay: Percent of viable cells by survival assay (colony forming) in T24 bladder carcinoma cells at 3 uM in the presence of 200 uM MMS; summary of the method: as §1

| SMILES | Viable cells (T-24 [1]) [%] | Viable cells (T-24 [2]) [%] | Viable cells (T-24 [3]) [%] | Viable cells (T-24 [4]) [%] | Viable cells (T-24 [5]) [%] | Viable cells (T-24 [6]) [%] | Viable cells (T-24 [7]) [%] | Viable cells (T-24 [8]) [%] |
| --- | --- | --- | --- | --- | --- | --- | --- | --- |
| COc1cc(Cn2c(=O)n(O)c(=O)c3c(C)csc32)cc2c1OCO2 | 100 | 86 | 24 | 12 | 2 | 11 | 6 | 0 |
| O=c1c2sccc2n(CC2COc3ccccc3O2)c(=O)n1O (stereo unspecified) | 96 | 87 | 18 | 6 | 4 | 11 | 5 | 4 |
